Assay results from ChEMBL document CHEMBL2346582, “Guanidino anthrathiophenediones as G-quadruplex binders: uptake, intracellular localization, and anti-Harvey-Ras gene activity in bladder cancer cells” (J Med Chem, 2013).
The source made the active and inactive calls. The rule behind the calls is not given here.

How the values were obtained:
T-24 [1] = assay: Cytotoxicity against human T24 cells expressing mutant HRAS at 1 to 30 uM after 72 hrs by resazurin assay; format: functional, cell-based; conditions: T-24, 72 h
How it was run: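 Cells seeded at 3000 per well the day before treatment, grown in DMEM with 10% FBS. Ligand added at 1, 2.5, 5, 10, 20, 30 μM for 72 h. Viability measured by resazurin and expressed as % of untreated cells; mean of three independent measurements. IC50 is the concentration reducing proliferation by 50%.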

Salmonidae = assay: Thermal stabilization of salmon sperm duplex DNA assessed as melting temperature by FRET assay
NIH3T3 [2] = assay: Cellular uptake in mouse NIH/3T3 cells assessed as accumulation in nucleoli at 2.5 uM after 4 hrs by propidium iodide staining-based confocal microscopic analysis; format: ADME, cell-based; conditions: nih3t3, 4 h
How it was run: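 NIH 3T3 cells on coverslips treated with 2.5 μM ligand for 2 or 4 h. Fixed with paraformaldehyde, DRP1 immunostained (FITC), nuclei stained with propidium iodide. Confocal imaging with 543 nm excitation of ligand fluorescence.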

T-24 [3] = assay: Induction of apoptosis in human T24 cells by caspase 3/7 assay; format: functional, cell-based
T-24 [4] = assay: Binding affinity to interleukin-8 promoter DNA in human T24 cells at 0.5 to 5 uM treated for 24 hrs prior to transfection measured 72 hrs post transfection by dual-luciferase reporter gene assay relative to control; format: cell-based; conditions: in the assay text read “5 uM” for “0.5 to 5 uM”
How it was run: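 T24 cells pretreated 24 h with ligand (0.5, 2.5, 5 μM). Then co-transfected with jet-PEI: firefly reporter (250 ng/well), either HRAS promoter wild type, HRAS promoter with 4 point mutations in the quadruplex motifs, or IL-8 promoter, plus CMV-Renilla (10 ng/well). Dual-Glo read 72 h post-transfection. Firefly/Renilla expressed as T/C × 100 relative to untreated cells.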

T-24 [5] = assay: Cell cycle arrest in human T24 cells assessed as accumulation at G2/M phase at 10 uM after 48 to 72 hrs by FACS analysis relative to control; format: functional
How it was run: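 T24 cells treated with 10 μM ligand for 48 or 72 h. Fixed 1 h at 4 °C in 70% ethanol, then stained with propidium iodide 0.05 mg/mL plus RNase A 0.1 mg/mL for 30 min at room temperature. Analysed by FACS (FL2). Phase percentages compared with control by t-test (p < 0.05).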

NIH3T3 [6] = assay: Cellular uptake in mouse NIH/3T3 cells after 4 hrs by FACS flow cytometric analysis in presence of cytochalasin D; format: ADME, cell-based; conditions: nih3t3, 4 h
Homo sapiens [7] = species on record: Homo sapiens; assay: Thermal stabilization of human NRAS G-quadruplex FAM-GGGAGGGGCGGGUCUGGG-TAMRA RNA assessed as melting temperature at 1:1 DNA:ligand ratio by FRET assay
How it was run: (§1)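 FRET melting in 50 mM Tris-HCl pH 7.4 with an equimolar ligand:quadruplex ratio (r = 1). Conditions: NRAS RNA and hras-2 in 10 mM KCl; hras-1 in 100 mM KCl, with ΔTM taken from its second transition. Ramp 1 °C/min from 20 to 95 °C after 5 min equilibration. TM and ΔTM (±0.5 K) versus ligand-free quadruplex.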

T-24 (human) = assay: Cell cycle arrest in human T24 cells expressing mutant HRAS assessed as accumulation at G2/M phase at 10 uM after 24 hrs by FACS analysis
[8] = Binding affinity to human NRAS G-quadruplex FAM-GGGAGGGGCGGGUCUGGG-TAMRA RNA assessed as quenching of fluorescence emission by FRET titration assay
How it was run: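 RNA quadruplex, 200 nM, dual-labelled with FAM and TAMRA, in 50 mM Tris-HCl pH 7.4, 10 mM KCl. Titrated with ligand at r = 1–5 ([ligand]/[quadruplex]). The fraction of bound quadruplex was calculated from quenching of fluorescence and fitted to the Hill equation to give KD.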

Homo sapiens [9] = species on record: Homo sapiens; assay: Thermal stabilization of human NRAS G-quadruplex FAM-GGGAGGGGCGGGUCUGGG-TAMRA RNA assessed as change in melting temperature at 1:1 DNA:ligand ratio by FRET assay; how it was run: as §1
T-24 (Homo sapiens) = assay: Cellular uptake in human T24 cells after 4 hrs by FACS flow cytometric analysis in presence of dynasore; conditions: t24, 4 h
Homo sapiens [10] = species on record: Homo sapiens; assay: Thermal stabilization of human HRAS2 G-quadruplex FAM-CGGGGCGGGGCGGGGGCGGGGGCG-TAMRA DNA assessed as as change in melting temperature at 1:1 DNA:ligand ratio by FRET assay; how it was run: as §1
[11] = Binding affinity to mouse KRAS G-quadruplex FAM-GCGGGAGGGAGGGAAGGAGGGAGGGAGGGAG-TAMRA DNA assessed as quenching of fluorescence emission by FRET titration assay
How it was run: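 FRET titration of 200 nM oligonucleotide dual-labelled at its ends with carboxyfluorescein (donor) and tetramethylrhodamine (acceptor), in 50 mM Tris-HCl with KCl (100 mM for htelo and hras-1, 10 mM for KRAS and hras-2). Ligand binding quenches the emission, mainly the acceptor at 580 nm. The fraction of filled sites was fitted to the Hill equation to give apparent KD and the Hill coefficient.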

T-24 [12] = assay: Antiproliferative activity against human T24 cells by trypan blue assay; format: functional, cell-based
T-24 [13] = assay: Binding affinity to HRAS G-quadruplex DNA in human T24 cells assessed as reduction in p21HRAS level at 5 uM after 72 hrs by immunoblotting analysis relative to control; format: cell-based; set-up: scale not given: the % may be the effect or the level left
How it was run: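 T24 cells treated with 5 μM ligand for 48 or 72 h. Lysates (30 μg) run on 12% SDS-PAGE and immunoblotted with monoclonal anti-HRAS and β-actin antibodies, with HRP detection. HRAS level = (p21HRAS/β-actin treated)/(p21HRAS/β-actin untreated) × 100.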

NIH3T3 [14] = assay: Cellular uptake in mouse NIH/3T3 cells at 0.5 to 10 uM after 10 mins to 8 hrs by flow cytometric analysis; format: ADME, cell-based; conditions: nih3t3, 10 µM
How it was run: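 Flow cytometric uptake of 10 μM ligand over time (15 min, 1, 2, 6, 8 h; T24, and up to 8 h in NIH 3T3 and 293). Cells plated at 5 × 10^4 per well the day before. Ligand fluorescence detected in FL3 (680 nm), at least 10,000 cells acquired.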

NIH3T3 [15] = assay: Cellular uptake in mouse NIH/3T3 cells at 0.5 to 10 uM after 8 hrs by flow cytometric analysis; format: ADME, cell-based; conditions: nih3t3, 8 h
How it was run: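 Cells plated at 5 × 10^4 per well and treated next day with ligand at […] for 8 h. Then trypsinized, resuspended in PBS and analysed by flow cytometry (488 nm excitation, FL3 680 nm, log scale), at least 10,000 cells per sample. Uptake read from intrinsic ligand red fluorescence.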

NIH3T3 [16] = assay: Cellular uptake in mouse NIH/3T3 cells after 4 hrs by FACS flow cytometric analysis in presence of dynasore; format: ADME, cell-based; conditions: nih3t3, 4 h
T-24 [17] = assay: Binding affinity to HRAS G-quadruplex DNA in human T24 cells assessed as reduction in p21HRAS level at 5 uM after 72 hrs by immunoblotting analysis relative to control

Activity (Salmonidae) | Drug uptake (NIH3T3 [2]) | Drug uptake (NIH3T3 [6]) | Tm (Homo sapiens [7]) [°C] | Kd [8] [nM] | deltaTm (Homo sapiens [9]) [K] | Drug uptake (T-24 (Homo sapiens)) | deltaTm (Homo sapiens [10]) [K] | Kd [11] [nM] | Drug uptake (NIH3T3 [14]) | Drug uptake (NIH3T3 [15]) | Drug uptake (NIH3T3 [16]) | SMILES | IC50 (T-24 [1]) [nM] | Activity (T-24 [3]) | Activity (T-24 [4]) | Activity (T-24 [5]) [%] | Activity (T-24 (human)) | Activity (T-24 [12]) | Activity (T-24 [13]) [%] | Activity (T-24 [17])
Active | Active | Active | > 90 | 60 | > 13 | Active | 7 | 270 | Active | Active | – | N=C(N)NCCCCNc1c2c(c(NCCCCNC(=N)N)c3sccc13)C(=O)c1ccccc1C2=O | 19100 | inactive | inactive | 12 | Active | inactive | 20 | –
Active | Active | Active | 88 | 90 | 11 | – | 3 | 230 | Active | Active | Active | N=C(N)NCCCNc1c2c(c(NCCNC(=N)N)c3sccc13)C(=O)c1ccccc1C2=O | 6500 | inactive | inactive | 12 | Active | inactive | 20 | Active
Active | – | Active | 86 | 120 | 9 | Active | 4 | 210 | Active | Active | – | N=C(N)NCCCNc1c2c(c(NCCNC(=N)N)c3ccsc13)C(=O)c1ccccc1C2=O | 7900 | inactive | inactive | 12 | Active | inactive | 20 | Active
Active | Active | Active | 82 | 380 | 5 | – | 3 | 250 | Active | Active | Active | N=C(N)NCCNc1c2c(c(NCCNC(=N)N)c3sccc13)C(=O)c1ccccc1C2=O | 4400 | inactive | inactive | 12 | Active | inactive | 20 | –
Active | Active | Active | 88 | 110 | 11 | Active | 3 | 180 | Active | Active | – | N=C(N)NCCCNc1c2c(c(NCCCNC(=N)N)c3sccc13)C(=O)c1ccccc1C2=O | 19500 | inactive | inactive | 12 | Active | inactive | 20 | –
